From PMC10694493 (Cell Reports Methods, 2023)

Experiment: B2LiVe 1D-1H amide-selective NMR, solution-to-membrane partitioning
Format: binding
Conditions: POPC:POPG 9:1 LUV; 3 μM protein; pH 4.2
Procedure, shortened: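 Test protein held constant while POPC:POPG 9:1 LUV (reverse-phase evaporation, 40 mM stock, extruded through 1.2 μm filters) are titrated from 0 to 2 mM. Buffer: 20 mM HEPES-Na, 20 mM NaCl, 5% D2O, 25°C. 1D amide-selective HET-SOFAST 1H spectra at 800 MHz, PC9 120° pulse centred at 9.5 ppm. Fraction in solution is taken from the amide integral after subtracting the highest-lipid vesicle spectrum.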

B1: apo-Mb: apo-myoglobin, 16.9 kDa amphitropic protein, Sigma-Aldrich (protein, UniProt P68082 2-154, looked up)
Myoglobin: GLSDGEWQQVLNVWGKVEADIAGHGQEVLIRLFTGHPETLEKFDKFKHLKTEAEMKASEDLKKHGTVVLTALGGILKKKGHHEAELKPLAQSHATKHKIPIKYLEFISDAIIHVLHSKHPGDFGADAQGAMTKALELFRNDIAAKYKELGFQG
modifications: heme-free
In the case of B1, the “NMR signal remaining at the highest lipid concentration” value is reported as “completely disappears”.
